Reference: ChEMBL document CHEMBL1143620, “Discovery of diphenyloxazole and Ndelta-Z-ornithine derivatives as highly potent and selective human prostaglandin EP(4) receptor antagonists” (J Med Chem, 2005)

Tests used:
[1] = target: T1, Prostaglandin E2 receptor EP3 subtype (Homo sapiens, UniProt P43115); assay: Inhibition of [3H]PGE-2 binding to human prostanoid EP3 receptor
T1 sequence (P43115 whole entry): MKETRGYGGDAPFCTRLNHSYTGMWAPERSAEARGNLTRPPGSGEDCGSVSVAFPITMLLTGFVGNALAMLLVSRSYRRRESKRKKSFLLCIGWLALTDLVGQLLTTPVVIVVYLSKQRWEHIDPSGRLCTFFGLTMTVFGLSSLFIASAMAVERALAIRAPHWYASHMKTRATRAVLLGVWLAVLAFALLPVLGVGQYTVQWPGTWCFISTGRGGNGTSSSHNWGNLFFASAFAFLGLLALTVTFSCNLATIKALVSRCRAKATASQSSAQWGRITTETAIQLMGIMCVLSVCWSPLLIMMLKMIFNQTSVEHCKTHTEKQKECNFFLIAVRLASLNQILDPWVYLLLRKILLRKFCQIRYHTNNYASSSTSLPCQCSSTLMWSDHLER

[2] = Half life in rat after iv administration (n=2-3); type: ADME, organism-based; conditions: in vivo
[3] = target: Prostaglandin E2 receptor EP4 subtype (Homo sapiens, UniProt P35408); assay: Inhibition of [3H]PGE-2 binding to human prostanoid EP4 receptor
Prostaglandin E2 receptor EP4 subtype (Homo sapiens, UniProt P35408), sequence (P35408 whole entry): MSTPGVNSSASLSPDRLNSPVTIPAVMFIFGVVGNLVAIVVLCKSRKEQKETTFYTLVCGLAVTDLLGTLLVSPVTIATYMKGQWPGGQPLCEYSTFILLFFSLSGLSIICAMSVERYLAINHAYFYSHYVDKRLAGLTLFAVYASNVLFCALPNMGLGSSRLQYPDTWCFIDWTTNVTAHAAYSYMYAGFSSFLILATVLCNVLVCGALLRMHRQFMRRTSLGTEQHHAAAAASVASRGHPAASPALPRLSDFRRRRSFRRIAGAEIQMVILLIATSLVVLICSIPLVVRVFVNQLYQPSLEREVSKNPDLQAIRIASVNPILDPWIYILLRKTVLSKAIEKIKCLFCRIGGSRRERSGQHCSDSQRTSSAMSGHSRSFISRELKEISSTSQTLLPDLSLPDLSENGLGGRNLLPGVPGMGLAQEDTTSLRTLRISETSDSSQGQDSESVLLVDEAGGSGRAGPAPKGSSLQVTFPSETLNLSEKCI

[4] = Half life in dog after iv administration (n=2-3); type: ADME, organism-based, Canis lupus familiaris; conditions: in vivo
[5] = Bioavailability in rat at 0.32 mg/kg after po administration (n=3); type: ADME, organism-based; conditions: in vivo
[6] = Bioavailability in dog at 0.32 mg/kg after po administration (n=3); type: ADME, organism-based, Canis lupus familiaris; conditions: in vivo
Method in brief: (§1)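 Single oral doses, n = 3 animals per dose. Peak plasma level reported in ng/mL, with oral bioavailability given as F (%). Values are mean ± SE.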

[7] = Clearance in dog after iv administration (n=2-3); type: ADME, organism-based, Canis lupus familiaris; conditions: in vivo
[8] = Maximal plasma concentration in dogs after 0.32 mg/kg oral dose, n=3; type: ADME, organism-based, Canis lupus familiaris; parameters: dose 0.32 mg/kg, route oral; conditions: dog; method in brief: as §1
[9] = Clearance in rat after iv administration (n=2-3); type: ADME, organism-based; conditions: in vivo
Prostacyclin receptor = Prostacyclin receptor (Homo sapiens, UniProt P43119); assay: Inhibition of [3H]iloprost binding to human prostanoid IP receptor
Prostacyclin receptor, sequence (P43119 whole entry): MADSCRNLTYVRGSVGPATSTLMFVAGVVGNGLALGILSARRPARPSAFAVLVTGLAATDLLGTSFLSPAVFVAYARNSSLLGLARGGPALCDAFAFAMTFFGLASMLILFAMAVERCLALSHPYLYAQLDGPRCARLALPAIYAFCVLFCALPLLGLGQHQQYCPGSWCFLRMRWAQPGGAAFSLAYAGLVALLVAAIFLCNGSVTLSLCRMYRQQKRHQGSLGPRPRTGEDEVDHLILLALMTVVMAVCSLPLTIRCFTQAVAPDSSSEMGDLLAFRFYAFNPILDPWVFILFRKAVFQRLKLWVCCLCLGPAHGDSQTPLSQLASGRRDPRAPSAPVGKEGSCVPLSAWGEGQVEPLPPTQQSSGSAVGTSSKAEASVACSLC

[10] = Bioavailability in dog at 3.2 mg/kg after po administration (n=3); type: ADME, organism-based, Canis lupus familiaris; conditions: in vivo; method in brief: as §1
[11] = target: T2, Prostaglandin E2 receptor EP1 subtype (Homo sapiens, UniProt P34995); assay: Inhibition of [3H]-PGE-2 binding to human prostanoid EP1 receptor
T2 sequence (P34995 whole entry): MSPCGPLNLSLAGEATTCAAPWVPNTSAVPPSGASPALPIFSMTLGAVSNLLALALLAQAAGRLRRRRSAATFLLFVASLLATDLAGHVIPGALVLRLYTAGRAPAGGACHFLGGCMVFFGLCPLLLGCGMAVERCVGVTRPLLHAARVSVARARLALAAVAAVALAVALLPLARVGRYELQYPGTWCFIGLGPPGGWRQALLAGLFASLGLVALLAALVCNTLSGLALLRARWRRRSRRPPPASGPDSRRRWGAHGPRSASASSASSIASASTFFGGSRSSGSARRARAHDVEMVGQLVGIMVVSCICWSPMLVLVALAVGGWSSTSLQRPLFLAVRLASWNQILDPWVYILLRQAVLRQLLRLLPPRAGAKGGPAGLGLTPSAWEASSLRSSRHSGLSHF

[12] = target: T3, Prostaglandin D2 receptor (Homo sapiens, UniProt Q13258); assay: Inhibition of [3H]PGD-2 binding to human prostanoid DP receptor
T3 sequence (Q13258 whole entry): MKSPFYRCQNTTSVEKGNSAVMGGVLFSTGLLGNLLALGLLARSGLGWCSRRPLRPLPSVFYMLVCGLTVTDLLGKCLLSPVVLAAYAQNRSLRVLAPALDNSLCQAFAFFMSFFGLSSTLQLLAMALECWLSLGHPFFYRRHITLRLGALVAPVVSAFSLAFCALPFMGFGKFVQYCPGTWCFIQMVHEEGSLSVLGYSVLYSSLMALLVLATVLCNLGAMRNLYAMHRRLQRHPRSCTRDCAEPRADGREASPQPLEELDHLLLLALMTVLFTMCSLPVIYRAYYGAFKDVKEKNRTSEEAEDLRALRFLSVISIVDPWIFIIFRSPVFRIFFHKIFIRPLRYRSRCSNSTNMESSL

[13] = Maximal plasma concentration in rats after 10 mg/kg oral dose n=3; type: ADME, organism-based; parameters: dose 10 mg/kg, route oral; conditions: rat
Thromboxane A2 receptor = target: T4, Thromboxane A2 receptor (Homo sapiens, UniProt P21731); assay: Inhibition of [3H]SQ-29,548 binding to human prostanoid TP receptor
T4 sequence (P21731 whole entry): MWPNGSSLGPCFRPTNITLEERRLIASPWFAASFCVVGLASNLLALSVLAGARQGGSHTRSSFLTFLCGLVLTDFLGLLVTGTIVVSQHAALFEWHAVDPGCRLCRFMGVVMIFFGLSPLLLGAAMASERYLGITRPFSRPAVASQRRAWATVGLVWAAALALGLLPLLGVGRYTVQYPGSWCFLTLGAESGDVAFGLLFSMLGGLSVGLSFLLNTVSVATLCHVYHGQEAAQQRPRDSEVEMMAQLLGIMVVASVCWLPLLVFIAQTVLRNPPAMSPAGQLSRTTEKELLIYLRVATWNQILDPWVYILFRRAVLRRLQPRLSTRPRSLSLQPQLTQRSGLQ

[14] = target: Prostaglandin F2-alpha receptor (Homo sapiens, UniProt P43088); assay: Inhibition of [3H]PGF-2 binding to human prostanoid FP receptor
Prostaglandin F2-alpha receptor, sequence (P43088 whole entry): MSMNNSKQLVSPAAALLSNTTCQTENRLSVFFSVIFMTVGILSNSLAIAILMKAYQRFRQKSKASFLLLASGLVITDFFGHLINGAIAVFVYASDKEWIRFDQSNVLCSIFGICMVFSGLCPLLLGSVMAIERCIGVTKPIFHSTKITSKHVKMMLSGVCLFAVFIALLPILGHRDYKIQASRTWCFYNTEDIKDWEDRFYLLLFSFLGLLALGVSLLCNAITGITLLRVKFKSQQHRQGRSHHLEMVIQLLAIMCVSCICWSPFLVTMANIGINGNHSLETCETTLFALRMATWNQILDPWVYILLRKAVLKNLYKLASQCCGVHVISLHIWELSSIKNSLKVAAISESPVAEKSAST

[15] = Maximal plasma concentration in dogs after 3.2 mg/kg oral dose, n=3; type: ADME, organism-based, Canis lupus familiaris; parameters: dose 3.2 mg/kg, route oral; conditions: dog; method in brief: as §1
[16] = target: Prostaglandin E2 receptor EP4 subtype (Rattus norvegicus, UniProt P43114); assay: Inhibition of rat prostanoid EP4 receptor
Prostaglandin E2 receptor EP4 subtype (Rattus norvegicus, UniProt P43114), sequence (P43114 whole entry): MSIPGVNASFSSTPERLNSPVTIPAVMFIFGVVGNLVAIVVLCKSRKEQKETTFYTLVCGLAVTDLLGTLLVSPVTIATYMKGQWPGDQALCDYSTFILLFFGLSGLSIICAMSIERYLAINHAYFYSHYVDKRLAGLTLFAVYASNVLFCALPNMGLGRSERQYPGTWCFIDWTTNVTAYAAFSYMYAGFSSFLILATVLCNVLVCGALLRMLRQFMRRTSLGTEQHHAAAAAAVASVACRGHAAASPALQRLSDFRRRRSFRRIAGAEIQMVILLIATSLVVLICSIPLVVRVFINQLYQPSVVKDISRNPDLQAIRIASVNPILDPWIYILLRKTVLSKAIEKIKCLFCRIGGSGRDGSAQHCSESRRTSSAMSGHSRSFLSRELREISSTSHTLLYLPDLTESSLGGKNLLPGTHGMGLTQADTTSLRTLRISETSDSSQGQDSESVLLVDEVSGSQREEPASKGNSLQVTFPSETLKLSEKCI

[17] = target: Prostaglandin E2 receptor EP2 subtype (Homo sapiens, UniProt P43116); assay: Inhibition of [3H]PGE-2 binding to human prostanoid EP2 receptor
Prostaglandin E2 receptor EP2 subtype, sequence (P43116 whole entry): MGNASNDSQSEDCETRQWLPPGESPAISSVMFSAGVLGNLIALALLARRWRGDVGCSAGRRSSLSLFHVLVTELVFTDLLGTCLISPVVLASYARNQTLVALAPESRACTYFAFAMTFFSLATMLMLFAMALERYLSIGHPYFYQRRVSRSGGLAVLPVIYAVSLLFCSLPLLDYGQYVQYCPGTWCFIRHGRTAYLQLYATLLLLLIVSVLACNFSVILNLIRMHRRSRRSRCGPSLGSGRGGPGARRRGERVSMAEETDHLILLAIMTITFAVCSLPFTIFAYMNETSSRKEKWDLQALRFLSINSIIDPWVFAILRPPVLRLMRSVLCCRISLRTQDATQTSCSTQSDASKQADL

[18] = Bioavailability in rat (dose 10 mg/kg p.o.); type: ADME, organism-based; conditions: in vivo, po
[19] = Bioavailability in dog at 0.10 mg/kg after po administration (n=3); type: ADME, organism-based, Canis lupus familiaris; conditions: in vivo, 0.1 mg/kg; method in brief: as §1
[20] = Maximal plasma concentration in dogs after 0.1 mg/kg oral dose, n=3; type: ADME, organism-based, Canis lupus familiaris; parameters: dose 0.1 mg/kg, route oral; conditions: dog; method in brief: as §1

## O=C([O-])COc1cccc(C[C@@H]2CCCC=C2c2nc(-c3ccccc3)c(-c3ccccc3)o2)c1.[Na+]
[1]
  Ki: > 1000 nM
[2]
  half-life: 6.6 h
[3]
  Ki: 1020 nM
[4]
  half-life: 3 h
[5]
  bioavailability: 50%
[6]
  bioavailability: 72%
[7]
  clearance: 1.59 mL/min/kg
[8]
  Cmax: 592 ng/mL
[9]
  Cl: 17.7 mL/min/kg

## O=C(O)Cc1cccc(C[C@@H]2CCCC=C2c2nc(-c3ccccc3)c(-c3ccccc3)o2)c1
[3]
  Ki: 50 nM
Prostacyclin receptor
  Ki: 170 nM

## O=C(O)CCCCCNC(=O)[C@H](CCCCNC(=O)OCc1ccccc1)NC(=O)c1cc2ccccc2o1
[3]
  Ki: 8.4 nM

## O=C(NS(=O)(=O)Cc1ccccc1)c1cccc(C[C@@H]2CCCC=C2c2nc(-c3ccccc3)c(-c3ccccc3)o2)c1
[1]
  Ki: > 3000 nM
[10]
  bioavailability: 97%
[2]
  half-life: 4.4 h
[3]
  Ki: 0.3 nM
[11]
  Ki: > 3000 nM
[12]
  Ki: > 3000 nM
[4]
  half-life: 5.5 h
[13]
  Cmax: 2100 ng/mL
Thromboxane A2 receptor
  Ki: > 3000 nM
[14]
  Ki: > 3000 nM
[15]
  Cmax: 8200 ng/mL
Prostacyclin receptor
  Ki: > 3000 nM
[16]
  Ki: 0.74 nM
[17]
  Ki: > 3000 nM
[7]
  clearance: 0.52 mL/min/kg
[18]
  bioavailability: 51%
[9]
  clearance: 10.2 mL/min/kg

## O=C(NCCC[C@H](NC(=O)c1cc2ccccc2[nH]1)C(=O)N[C@@H](Cc1ccccc1)C(=O)O)OCc1ccccc1
[1]
  Ki: > 1000 nM
[3]
  Ki: 43 nM
[11]
  Ki: > 1000 nM
[12]
  Ki: > 1000 nM
Thromboxane A2 receptor
  Ki: > 1000 nM
[14]
  Ki: > 1000 nM
Prostacyclin receptor
  Ki: > 1000 nM
[17]
  Ki: > 1000 nM

## CN(Cc1ccccc1)C(=O)[C@H](Cc1ccccc1)NC(=O)[C@H](CCCNC(=O)OCc1ccccc1)NC(=O)c1cc2ccccc2[nH]1
[3]
  Ki: 80 nM

## O=C(O)c1cccc(C[C@@H]2CCCC=C2c2nc(-c3ccccc3)c(-c3ccccc3)o2)c1
[1]
  Ki: > 3000 nM
[2]
  half-life: 4 h
[3]
  Ki: 5.5 nM
[11]
  Ki: 2500 nM
[12]
  Ki: > 3000 nM
[4]
  half-life: 5.5 h
[13]
  Cmax: 9100 ng/mL
Thromboxane A2 receptor
  Ki: > 3000 nM
[19]
  bioavailability: 25%
[14]
  Ki: > 3000 nM
Prostacyclin receptor
  Ki: 610 nM
[20]
  Cmax: 57.3 ng/mL
[17]
  Ki: > 3000 nM
[7]
  clearance: 0.52 mL/min/kg
[18]
  bioavailability: 99%
[9]
  clearance: 11.2 mL/min/kg

## O=C(O)CCCCCNC(=O)[C@H](CCCNC(=O)OCc1ccccc1)NC(=O)c1cc2ccccc2o1
[1]
  Ki: > 10000 nM
[3]
  Ki: 0.91 nM
[11]
  Ki: > 10000 nM
[12]
  Ki: > 10000 nM
Thromboxane A2 receptor
  Ki: > 10000 nM
[14]
  Ki: > 10000 nM
Prostacyclin receptor
  Ki: > 10000 nM
[16]
  Ki: 5.1 nM
[17]
  Ki: > 10000 nM

## O=C(O)CCCCCNC(=O)[C@@H](CCCCNC(=O)OCc1ccccc1)NC(=O)c1cc2ccccc2o1
[3]
  Ki: 240 nM

## O=C(NOCc1ccccc1)c1cccc(C[C@@H]2CCCC=C2c2nc(-c3ccccc3)c(-c3ccccc3)o2)c1
[1]
  Ki: > 3000 nM
[3]
  Ki: 0.68 nM
[11]
  Ki: > 3000 nM
[12]
  Ki: > 1000 nM
Thromboxane A2 receptor
  Ki: > 1000 nM
[14]
  Ki: > 1000 nM
Prostacyclin receptor
  Ki: > 3000 nM
[17]
  Ki: > 3000 nM
